The record followed here is ChEMBL document CHEMBL2321729, “Identification of acidic heterocycle-substituted 1H-pyrazolo[3,4-b]pyridines as soluble guanylate cyclase stimulators” (Bioorg Med Chem Lett, 2013).

Values after ≈ are worked out from the molar mass of the structure shown.

Data set [1] has as its system Rattus norvegicus. Put plainly: Antihypertensive activity in po dosed spontaneously hypertensive rat assessed as reduction of blood pressure measured up to 24 hrs. It counts as functional, organism-based. In a few lines: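 Oral gavage at 0 h in spontaneously hypertensive rats; controls given vehicle. Blood pressure expressed as a percentage of initial values (131–142 mmHg). Mean of 6–12 animals.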

The nature of data set [2]: Oral bioavailability in Wistar rat at 0.3 mg/kg. The conditions noted are these: in vivo. In kind it is ADME, organism-based. In a few lines: (§1)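 Wistar rats given 0.3 mg/kg as an intravenous bolus and by oral gavage, formulated in EtOH/PEG400/H₂O; mean values. AUC_norm was calculated from the concentration–time curve after the intravenous dose. Clearance was taken as total plasma (or total blood) clearance. Mean residence time, half-life and oral bioavailability were also derived.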

Data set [3] is described as follows: Mean residence time in Wistar rat at 0.3 mg/kg, iv and 0.3 mg/kg, po. It counts as ADME, organism-based. The settings on record: in vivo. In a few lines: as §1
Data set [4] is described as follows: Half life in Wistar rat at 0.3 mg/kg, iv and 0.3 mg/kg, po. In kind it is ADME, organism-based. The conditions noted are these: in vivo. In a few lines: as §1
Data set [5] is described as follows: Total blood clearance in Wistar rat at 0.3 mg/kg, iv and 0.3 mg/kg, po. In kind it is ADME, organism-based. The conditions noted are these: whole blood. Put shortly: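 Wistar rats received 0.3 mg/kg by intravenous bolus and by oral gavage, vehicle EtOH/PEG400/H₂O. Total blood clearance was reported as the mean value from these administrations.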
In data set [6] the test system is Rattus norvegicus. Description: Dose normalized AUC in Wistar rat at 0.3 mg/kg, iv. In kind it is ADME, organism-based. More on the design: dose 0.3 mg/kg, route intravenous. The conditions noted are these: in vivo. In a few lines:
as §1

Data set [7] is described as follows: Pseudo-thermodynamic solubility of the compound at pH 6.5. In kind it is physicochemical. The settings on record: buffer, read-out: Therm_solubility. Put shortly: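 Pseudo-thermodynamic solubility measured at pH 6.5.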
Another data set concerns Hepatocyte. Description: Stability of the compound in rat liver hepatocytes. In kind it is ADME, cell-based. Put shortly: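 Bioavailability (Fmax) predicted from incubation with rat liver hepatocytes.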
The nature of data set [8]: Stimulation of soluble guanylate cyclase activity in pre-contracted rabbit aortic rings assessed as inhibition of vasoconstriction. The settings on record: Oryctolagus cuniculus. Put shortly: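 Relaxation of rabbit aortic rings that were pre-contracted before exposure. IC50 given as the mean of three experiments.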
The test system of the next data set is Liver microsomes. Description: Stability of the compound in rat liver microsomes. It counts as ADME, Microsome. Put shortly:
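Bioavailability (Fmax) predicted from incubation with rat liver microsomes.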
For orientation: Microsomes from liver hold many membrane-bound enzymes, among them those of drug oxidation.

The nature of data set [9]: Total plasma clearance in Wistar rat at 0.3 mg/kg, iv and 0.3 mg/kg, po. It counts as ADME, organism-based. Put shortly: as §1

Consider `O=c1[nH]c(-c2nn(Cc3ccccc3F)c3ncccc23)no1`, for which the Activity result with Rattus norvegicus [1] is “Dose-dependent effect”. The bioavailability – broadly, dose-corrected exposure relative to a reference, in per cent – in [2] was 75%. In addition, the MRT (commonly the average time that molecules of a dose stay in the body) in [3] is 1.9 h. The half-life – broadly, the time needed for the level to fall by half in the phase considered – in data set [4] is 1.4 h. Further, the clearance in data set [5] was 11.7 mL/min/kg. The molecule further registered an AUC/dose with Rattus norvegicus [6] of 2.79 kg·h/L. In addition, the solubility thermodynamic in data set [7] worked out at 320 µg/mL (≈ 1030 µM). The Stability with Hepatocyte was determined as 98%. Besides, the half-maximal inhibitory concentration (IC50) (as a rule, the concentration needed to halve the response being measured) in [8] came to 1260 nM.

Turning to `Cn1nc(-c2nn(Cc3ccccc3F)c3ncccc23)[nH]c1=O`, the solubility thermodynamic in [7] was found to be 4 µg/mL (≈ 12.3 µM). Besides, in the data set with Hepatocyte, the Stability is listed as 74%. Further, the IC50 in [8] is 870 nM.

As for `Fc1ccccc1Cn1nc(-c2noc(=S)[nH]2)c2cccnc21`, in data set [7], the solubility thermodynamic was determined as 280 µg/mL (≈ 855 µM). Besides, the Stability with Hepatocyte is reported as 69%. Moreover, in data set [8], the IC50 is 1100 nM.

In the data set on Liver microsomes, `O=c1[nH]nc(-c2nn(Cc3ccccc3F)c3ncccc23)o1` had a Stability of 59%. Further, in data set [7], the solubility thermodynamic came to 10 µg/mL (≈ 32.1 µM). Moreover, the IC50 in data set [8] was found to be 610 nM.

The molecule `O=c1[nH]c(-c2nn(Cc3ccccc3F)c3ncccc23)nn1CC(F)(F)F` gave a Stability in the data set on Hepatocyte of 91%. Moreover, in [8], the concentration for half-maximal inhibition (IC50) came to 610 nM.

For the molecule `O=c1[nH]c(-c2nn(Cc3ccccc3F)c3ncccc23)ns1`, the solubility thermodynamic in data set [7] turned out to be 11 µg/mL (≈ 33.6 µM). This molecule also had a Stability with Hepatocyte of 90%. The IC50 in data set [8] amounted to 520 nM.

`CCn1nc(-c2nn(Cc3ccccc3F)c3ncccc23)[nH]c1=O` showed a Stability with Hepatocyte of 69%. The IC50 in data set [8] was 730 nM.

`Nc1nc(-c2nn(Cc3ccccc3F)c3ncccc23)nc(N)c1N1CCOCC1` had a bioavailability in data set [2] of 25%. This molecule had a half-life in data set [4] of 1.2 h. Besides, in [5], the clearance was 75 mL/min/kg. In the data set on Rattus norvegicus [6], this molecule returned an AUC/dose of 0.32 kg·h/L. In the data set with Hepatocyte, this molecule came in with a Stability of 76%. In data set [8], the IC50 worked out at 100 nM.

As to `O=c1[nH]nc(-c2nn(Cc3ccccc3F)c3ncccc23)[nH]1`, the solubility thermodynamic in data set [7] was determined as 16 µg/mL (≈ 51.6 µM). The same molecule registered a Stability with Hepatocyte of 59%. Moreover, in data set [8], the IC50 amounted to 3100 nM.

`Fc1ccccc1Cn1nc(-c2nnn[nH]2)c2cccnc21` registered a bioavailability in [2] of 94%. The same molecule showed a clearance in data set [9] of 4.67 mL/min/kg. The molecule further had a half-life in data set [4] of 2.4 h. In the data set on Rattus norvegicus [6], this molecule gave an AUC/dose of 3.63 kg·h/L. The solubility thermodynamic in data set [7] is 150 µg/mL (≈ 508 µM). In the data set with Hepatocyte, this molecule showed a Stability of 100%. In addition, the half-maximal inhibitory concentration (IC50) in data set [8] is 8600 nM.
